ChEMBL document CHEMBL1938280, “Weight loss effects of quaternary salts of 5-amino-1-(chloromethyl)-1,2-dihydro-3H-benz[e]indoles; structure-activity relationships” (Bioorg Med Chem, 2012)

Assays:
Mus musculus [1] = test: Induction of weight loss in C3H/HeN mouse at 0.47 umol/kg, ip after 60 days (reference value: 27.7 +/- 4.6 %); format: functional
Mus musculus [2] = test: Toxicity in C3H/HeN mouse assessed as mortality at 4.2 umol/kg, ip; format: organism-based; settings: in vivo
In short: (§1)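 Male C3H/HeN mice, about 50 days old, in groups of 4. Baseline body weight and food and water intake were recorded for 7–10 days before treatment. A single ip injection in 42% aqueous DMSO was given on day 1, with vehicle-only controls. Body weight and food and water intake were then monitored 2–3 times per week for 60 days, with deaths noted.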

Mus musculus [3] = test: Induction of weight loss in C3H/HeN mouse at 12.6 umol/kg, ip after 60 days (reference value: 18.8 +/- 1.8 %); format: functional
Mus musculus [4] = test: Induction of weight loss in C3H/HeN mouse at 37.8 umol/kg, ip after 60 days (reference value: 31.5 +/- 8.2 %); format: functional
Mus musculus [5] = test: Induction of weight loss in C3H/HeN mouse at 1.4 umol/kg, ip after 60 days (reference value: 31.5 +/- 8.2 %); format: functional
Mus musculus [6] = test: Induction of weight loss in C3H/HeN mouse at 4.2 umol/kg, ip after 60 days (reference value: 30.1 +/- 5.9 %); format: functional
Mus musculus [7] = test: Toxicity in C3H/HeN mouse assessed as perceptible deterioration in health at 4.2 uM/kg, ip after 60 days; format: organism-based; settings: in vivo, 1440 h
In short: (§2)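 Male C3H/HeN mice, about 50 days old and in groups of 4, received one ip dose in 42% aqueous DMSO on day 1 after 7–10 days of baseline monitoring; vehicle-only animals served as controls. Food and water intake and body weight were recorded 2–3 times weekly for 60 days. General health was checked by observing clinical signs.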

Mus musculus [8] = test: Toxicity in C3H/HeN mouse assessed as loss of appetite at 4.2 uM/kg, ip after 60 days; format: organism-based; settings: in vivo, 1440 h; in short: as §2
Mus musculus [9] = test: Toxicity in C3H/HeN mouse assessed as difficulty in eating at 4.2 uM/kg, ip after 60 days; format: organism-based; settings: in vivo, 1440 h
Mus musculus [10] = test: Toxicity in C3H/HeN mouse assessed as difficulty in drinking at 4.2 uM/kg, ip after 60 days; format: organism-based; settings: in vivo, 1440 h
Mus musculus [11] = test: Induction of weight loss in C3H/HeN mouse at 4.2 umol/kg, ip after 60 days (reference value: 27.7 +/- 4.6 %); format: functional
Mus musculus [12] = test: Induction of weight loss in C3H/HeN mouse at 37.8 umol/kg, ip after 60 days (reference value: 35.6 +/- 3.1 %); format: functional
Mus musculus [13] = test: Induction of weight loss in C3H/HeN mouse at 4.2 umol/kg, ip after 60 days (reference value: 33.3 +/- 5.0 %); format: functional
Mus musculus [14] = test: Toxicity in C3H/HeN mouse assessed as mortality at 12.6 umol/kg, ip; format: organism-based; settings: in vivo; in short: as §1
Mus musculus [15] = test: Induction of weight loss in C3H/HeN mouse at 4.2 umol/kg, ip after 60 days (reference value: 26.1 +/- 7.8 %); format: functional
Mus musculus [16] = test: Toxicity in C3H/HeN mouse assessed as mortality at 4.2 umol/kg, ip after 15 days; format: organism-based; settings: in vivo, 360 h; in short: as §1
Mus musculus [17] = test: Induction of weight loss in C3H/HeN mouse at 377 umol/kg, ip after 60 days (reference value: 24.5 +/- 3.5 %); format: functional
Mus musculus [18] = test: Induction of weight loss in C3H/HeN mouse at 1130 umol/kg, ip after 18 days (reference value: 12.8 +/- 1.5 %); format: functional
Mus musculus [19] = test: Induction of weight loss in C3H/HeN mouse at 12.6 umol/kg, ip after 60 days (reference value: 41.6 +/- 8.7 %); format: functional
Mus musculus [20] = test: Induction of weight loss in C3H/HeN mouse at 37.8 umol/kg, ip after 60 days (reference value: 23.9 +/- 4.6 %); format: functional
Mus musculus [21] = test: Induction of weight loss in C3H/HeN mouse at 50.2 umol/kg, ip after 60 days (reference value: 27.4 +/- 9.4 %); format: functional
Mus musculus [22] = test: Toxicity in C3H/HeN mouse assessed as mortality at 117 umol/kg, ip; format: organism-based; settings: in vivo; in short: as §1
Mus musculus [23] = test: Induction of weight loss in C3H/HeN mouse at 0.14 umol/kg, ip after 60 days (reference value: 41.6 +/- 8.7 %); format: functional
Mus musculus [24] = test: Induction of weight loss in C3H/HeN mouse at 0.42 umol/kg, ip after 60 days (reference value: 23.6 +/- 3.7 %); format: functional
Mus musculus [25] = test: Induction of weight loss in C3H/HeN mouse at 1.4 umol/kg, ip after 60 days (reference value: 26.1 +/- 7.9 %); format: functional

For C[N+](C)(C)Cc1ccc(/C=C/C(=O)N2CC(CCl)c3c2cc(N)c2ccccc32)cc1.[Cl-] (centres undefined), the Activity (Mus musculus [1]) was 17% and the Activity (Mus musculus [2]) was “Toxic”.

Cn1c(C[N+](C)(C)Cc2ccc(/C=C/C(=O)N3CC(CO)c4c3cc(N)c3ccccc43)cc2)ccc1[N+](=O)[O-].[Br-] (centres undefined) showed an Activity (Mus musculus [3]) of 23.7% and an Activity (Mus musculus [4]) of 18.8%.

Cn1c(C[N+](C)(C)Cc2ccc(/C=C/C(=O)N3CC(CCl)c4c3cc(N)c3ccccc43)cc2)ccc1[N+](=O)[O-].[Br-] (centres undefined) was tested, and the Activity (Mus musculus [5]) was 19%, the Activity (Mus musculus [1]) was 38.3% and the Activity (Mus musculus [6]) was -4.1%. For the same compound, the Activity (Mus musculus [7]) was “Non-toxic”, the Activity (Mus musculus [8]) was “Non-toxic” and the Activity (Mus musculus [9]) was “Non-toxic”. The Activity (Mus musculus [10]) was “Non-toxic”.

CC1CN(C(=O)/C=C/c2ccc(C[N+](C)(C)Cc3ccc([N+](=O)[O-])n3C)cc2)c2cc(N)c3ccccc3c21.[Br-] (centres undefined) was tested, and the Activity (Mus musculus [11]) was 26% and the Activity (Mus musculus [12]) was 43.2%.

Cn1c(C[N+](C)(C)CCCCCC(=O)N2CC(CCl)c3c2cc(N)c2ccccc32)ccc1S(C)(=O)=O.O=C([O-])C(F)(F)F (centres undefined) was tested, and the Activity (Mus musculus [13]) was 16.8% and the Activity (Mus musculus [14]) was “Toxic”.

For CN(Cc1ccc(/C=C/C(=O)N2CC(CCl)c3c2cc(N)c2ccccc32)cc1)Cc1ccc([N+](=O)[O-])n1C (centres undefined), the Activity (Mus musculus [15]) was 21% and the Activity (Mus musculus [16]) was “Toxic”.

With Cn1c(C[N+](C)(C)Cc2ccc(/C=C/C(=O)N3CC(CCl)c4c3cc(O)c3ccccc43)cc2)ccc1[N+](=O)[O-].[Br-] (centres undefined) the Activity (Mus musculus [11]) was 18.8%.

For CC1CN(C(=O)/C=C/c2ccc(C[N+](C)(C)Cc3ccc(S(C)(=O)=O)n3C)cc2)c2cc(N)c3ccccc3c21.[Br-] (centres undefined), the Activity (Mus musculus [12]) was 30.4%.

With CN(N=O)C(=O)N[C@@H](C=O)[C@@H](O)[C@H](O)[C@H](O)CO [STREPTOZOCIN] the Activity (Mus musculus [17]) was 23.7% and the Activity (Mus musculus [18]) was -22.1%.

Work on Cn1c(C[N+](C)(C)CCCCCCC(=O)N2CC(CCl)c3c2cc(N)c2ccccc32)ccc1S(C)(=O)=O.O=C([O-])C(F)(F)F (centres undefined) yielded an Activity (Mus musculus [13]) of 11.6% and an Activity (Mus musculus [19]) of 2.9%.

In the case of Cn1c(C[N+](C)(C)Cc2ccc(/C=C/C(=O)N3CC(CO)c4c3cc(N)c3ccccc43)cc2)ccc1S(C)(=O)=O.[Br-] (centres undefined), the Activity (Mus musculus [20]) is reported as 36.8%, the Activity (Mus musculus [21]) is reported as 42.6% and the Activity (Mus musculus [22]) is reported as “Toxic”.

Cn1c(C[N+](C)(C)Cc2ccc(/C=C/C(=O)N3CC(CCl)c4c3cc(N)c3ccccc43)cc2)ccc1S(C)(=O)=O.[Br-] (centres undefined) was tested, and the Activity (Mus musculus [23]) was 44.1%, the Activity (Mus musculus [24]) was -7.6% and the Activity (Mus musculus [25]) was -22.8%.
